Results from different studies.
Oprm1: Mu-type opioid receptor (Oprm1, Rattus norvegicus, UniProt P33535)
ENO1: ENO1 (Candida albicans, UniProt P30575)
Sialidase-3: Sialidase-3 (Homo sapiens, UniProt Q9UQ49)
Prolyl endopeptidase: Prolyl endopeptidase (Mus musculus, UniProt Q9QUR6)

C/C=C1/CN2CC[C@]34C(=C(C(=O)OC)[C@H]1C[C@H]23)Nc1ccc(Br)cc14  Ki (Oprm1; ligand displacement; radioligand; cell membranes): 0.658 µM
COc1cc2c(cc1OC)CN(CCc1ccc(NC(=O)c3cccc4c(=O)c5cccc(OC)c5[nH]c34)cc1)CC2  Ki (D(4) dopamine receptor (DRD4, Homo sapiens, UniProt P21917); cell-free assay): > 10 µM
O=Nc1c(O)[nH]c(=O)[nH]c1=O  IC50 (ENO1; enzyme activity; inhibitor; absorbance): > 50 µM
CCCCNC(=O)N[C@H]1[C@H]([C@H](O)[C@H](O)CO)OC(C(=O)O)=C[C@@H]1O  IC50 (Sialidase-3; enzyme activity; inhibitor): > 500 µM
C=CCc1ccc(O)c(-c2cc(CC=C)ccc2O)c1  IC50 (Prolyl endopeptidase; enzyme activity; inhibitor; fluorescence): > 100 µM
CC(C)(C)CC(=O)N[C@H]1[C@H]([C@H](O)[C@H](O)CO)OC(C(=O)O)=C[C@@H]1O  IC50 (Sialidase-3; enzyme activity; inhibitor): > 500 µM
O=C1CCCN1CP(=O)(O)O  IC50 (ENO1; enzyme activity; inhibitor; absorbance): > 50 µM
COc1c2c(cc3c1-c1c(cc4c(c1OC)OCO4)C[C@H](C)[C@H](C)C3)OCO2  IC50 (Prolyl endopeptidase; enzyme activity; inhibitor; fluorescence): > 100 µM
CN1C(=O)CN=C(c2ccccc2F)c2cc([N+](=O)[O-])ccc21  IC50 (Aldo-keto reductase family 1 member C2 (AKR1C2, Homo sapiens, UniProt P52895); enzyme activity; inhibitor): 1.6 µM
C/C=C1/CN2CC[C@]34C(=C(C(=O)OC)[C@H]1C[C@H]23)Nc1ccc(I)cc14  Ki (Oprm1; ligand displacement; radioligand; cell membranes): 0.388 µM
